Experimental data published in ChEMBL document CHEMBL1145430, “Synthesis and simple 18F-labeling of 3-fluoro-5-(2-(2-(fluoromethyl)thiazol-4-yl)ethynyl)benzonitrile as a high affinity radioligand for imaging monkey brain metabotropic glutamate subtype-5 receptors with positron emission tomography” (J Med Chem, 2007).

Assays:
[1] = target: Metabotropic glutamate receptor 5 (Rattus norvegicus, UniProt P31424); assay: Displacement of […] from mGluR5 in rat brain membrane; type: cell membranes
In short: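 Competition binding against [³H]MPEPy in rat whole-brain membranes (minus cerebellum and brainstem), homogenized in 50 mM Tris-HCl/saline pH 7.5, pelleted at 39 800 g. Membranes 5 mg/800 µL final. Competitor from 10 mM ethanol stock, final 0.01 nM to 1 mM. Incubated 1 h at 22 °C, filtered on PEI-soaked GF/B, washed with cold saline, scintillation counted. Three determinations.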

[2] = Stability in human brain at 50 uCi in 37 degC after 3 hrs; type: ADME, tissue-based
In short: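 Human brain tissue (1.76 g) was homogenized in ice-cold saline (3 mL), then mixed with about 50 μCi radioligand in ethanol–water 1:1. The mixture was incubated at 37 °C and sampled at 5-180 min. Samples were taken into carrier-spiked acetonitrile plus 0.5 M KF, counted and centrifuged at 10 000 g. Supernatants went to HPLC, and pellets were counted to give recovery.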

Hippocampus [3] = assay: Drug uptake in rhesus monkey hippocampus at 4 mCi, iv after 60 to 120 mins; type: ADME, organism-based, Macaca mulatta; conditions: in vivo
In short: (§1)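 Anesthetized rhesus monkey (~10 kg; ketamine, propofol, isoflurane) given [18F] radioligand 4.0 mCi i.v. Imaged on HRRT with attenuation and scatter correction. Regional time–activity curves from MRI-coregistered regions of interest, expressed as %SUV (normalized for injected activity and body weight). Hippocampal uptake averaged over 60–120 min.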

[4] = Stability in rhesus monkey brain at 100 uCi in 37 degC after 90 mins; type: ADME, tissue-based, Macaca mulatta
In short: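 Monkey brain tissue (3.34 g, stored at -70 °C for 1 year) was homogenized on ice with about 100 μCi radioligand, incubated at 37 °C and sampled at 5-90 min. Samples were taken into acetonitrile spiked with carrier plus 0.5 M KF, counted and centrifuged at 10 000 g for 1 min. Supernatants went to HPLC, and pellets were counted to give recovery.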

Plasma = assay: Stability in rhesus monkey plasma at 5 uCi after 168 mins; type: ADME, cell-free, Macaca mulatta; conditions: 2.8 h
In short: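 Plasma was obtained by spinning whole monkey blood at 1800 g for 5 min. Plasma (1.0 mL) was incubated with 5 μCi radioligand at room temperature for 168 min, and a sample was analyzed by reverse-phase radio-HPLC.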

Hippocampus [5] = assay: Drug uptake in rhesus monkey hippocampus at 4 mCi, iv in presence of 6-methyl-2-(phenylethynyl)-pyridine after 60 to 120 mins; type: ADME, organism-based, Macaca mulatta; conditions: in vivo
In short: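 Same rhesus monkey on a separate day, given blocker 5 mg/kg i.v. in saline with 10% ethanol 15 min before [18F] radioligand (3.8 mCi i.v.). HRRT PET. Regional uptake expressed as %SUV from MRI-coregistered regions of interest, averaged over 60–120 min.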

[6] = Stability in aqueous solution after 159 mins; type: physicochemical; conditions: buffer, 2.65 h
In short: (§2)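 The radioligand was dissolved in water, sampled at 34, 48 and 159 min, and analyzed at once by reverse-phase radio-HPLC (Novapak C-18, MeOH–H2O–Et3N 70:30:0.1, 2.0 mL/min). A second solution in 0.9% saline containing 0.15 mM phosphoric acid was sampled at 54 and 71 min and analyzed the same way.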

Striatum [7] = assay: Drug uptake in rhesus monkey striatum at 4 mCi, iv in presence of 6-methyl-2-(phenylethynyl)-pyridine after 60 to 120 mins; type: ADME, organism-based, Macaca mulatta; conditions: in vivo
In short: (§3)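 Rhesus monkey (~10 kg) anesthetized with ketamine (10 mg/kg, i.m.) and propofol (5 mg/kg, i.v.), then isoflurane 1.0-4.0% in oxygen; body temperature 37-37.5 °C. Radioligand given i.v. and imaged on HRRT PET with attenuation and scatter correction. For blockade, MPEP/MTEP (5 mg/kg, i.v., in saline with 10% ethanol) given 15 min before tracer in the same monkey. Striatal ROI expressed as %SUV (normalized to injected activity and body weight) over 60-120 min.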

Brain = assay: Drug uptake in rhesus monkey brain at 4 mCi, iv; type: ADME, organism-based, Macaca mulatta; conditions: in vivo; in short: as §1
[8] = Stability in phosphate buffered saline at pH 7.4 after 71 mins; type: physicochemical; conditions: buffer, pH 7.4, 71 min; in short: as §2
Striatum [9] = assay: Drug uptake in rhesus monkey striatum at 4 mCi, iv after 60 to 120 mins; type: ADME, organism-based, Macaca mulatta; conditions: in vivo; in short: as §3
Blood = assay: Biodistribution in rhesus monkey blood at 4 mCi, iv after180 mins; type: ADME, organism-based, Macaca mulatta; conditions: in vivo, 3 h
In short: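 Anesthetized rhesus monkey given [18F] radioligand i.v. Heparinized blood drawn at 1 min intervals to 5 min, then at 10, 25, 40, 60, 90, 120 and 180 min, and kept on ice. Centrifuged 1800 g for 1.5 min. Plasma and cells γ-counted to give the partition of radioactivity into the cellular fraction.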

[10] = Stability in human whole blood at 2 uCi; type: ADME, tissue-based; conditions: read-out: Stability
In short: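 Radioligand (2 μCi) was added to human whole blood (2.0 mL) at 23 °C and sampled at 10-90 min. Each sample was mixed with acetonitrile spiked with carrier and with KF (0.5 M), counted and centrifuged at 10 000 g for 1 min. The supernatant was analyzed by radio-HPLC.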

Metabotropic glutamate receptor 5, sequence (P31424 whole entry): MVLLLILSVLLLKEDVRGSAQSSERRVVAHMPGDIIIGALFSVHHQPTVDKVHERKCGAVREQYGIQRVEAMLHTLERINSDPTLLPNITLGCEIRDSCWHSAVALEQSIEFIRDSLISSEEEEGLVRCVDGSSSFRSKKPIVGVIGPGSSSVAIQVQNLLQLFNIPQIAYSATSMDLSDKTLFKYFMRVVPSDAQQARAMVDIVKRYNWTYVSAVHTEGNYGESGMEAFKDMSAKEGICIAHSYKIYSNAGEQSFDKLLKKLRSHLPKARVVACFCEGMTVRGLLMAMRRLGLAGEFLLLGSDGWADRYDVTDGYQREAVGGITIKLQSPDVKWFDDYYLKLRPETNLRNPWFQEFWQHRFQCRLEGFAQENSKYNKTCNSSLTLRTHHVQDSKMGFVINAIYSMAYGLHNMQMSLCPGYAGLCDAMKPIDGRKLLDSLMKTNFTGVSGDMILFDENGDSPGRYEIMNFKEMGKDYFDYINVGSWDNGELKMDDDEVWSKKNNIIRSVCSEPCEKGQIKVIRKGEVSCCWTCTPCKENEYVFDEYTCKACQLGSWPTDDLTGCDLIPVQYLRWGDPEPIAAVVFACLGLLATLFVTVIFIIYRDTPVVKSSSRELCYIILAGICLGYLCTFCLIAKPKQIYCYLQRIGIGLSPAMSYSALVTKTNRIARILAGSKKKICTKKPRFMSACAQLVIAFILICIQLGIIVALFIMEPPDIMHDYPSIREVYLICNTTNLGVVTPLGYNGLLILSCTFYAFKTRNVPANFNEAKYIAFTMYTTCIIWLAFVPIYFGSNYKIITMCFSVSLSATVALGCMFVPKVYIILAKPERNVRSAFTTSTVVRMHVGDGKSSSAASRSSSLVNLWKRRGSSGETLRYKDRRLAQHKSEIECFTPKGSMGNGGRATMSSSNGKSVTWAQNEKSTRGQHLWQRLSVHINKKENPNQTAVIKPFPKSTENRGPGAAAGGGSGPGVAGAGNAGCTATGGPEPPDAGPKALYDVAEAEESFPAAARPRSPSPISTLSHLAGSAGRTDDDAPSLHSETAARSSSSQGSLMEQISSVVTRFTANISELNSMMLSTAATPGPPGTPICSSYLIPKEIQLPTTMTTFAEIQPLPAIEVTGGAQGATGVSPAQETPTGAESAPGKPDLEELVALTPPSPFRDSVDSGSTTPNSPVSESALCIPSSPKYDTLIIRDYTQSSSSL

IC50 [1]	remaining at 3 h, 50 uCi [2]	Drug uptake (Hippocampus [3])	remaining at 1.5 h, 100 uCi [4]	Stability (Plasma)	Drug uptake (Hippocampus [5])	Stability [6]	Drug uptake (Striatum [7])	Drug uptake (Brain)	Stability [8]	Drug uptake (Striatum [9])	Drug uptake (Blood)	remaining at 2 uCi [10]	SMILES
0.23 nM	–	–	–	–	–	–	–	–	–	–	–	–	N#Cc1cncc(C#Cc2csc(CF)n2)c1
–	98.6%	500%	98.2%	Stable	200%	Stable	200%	450%	Stable	500%	33.9%	> 98%	N#Cc1cc(F)cc(C#Cc2csc(C[18F])n2)c1
0.06 nM	–	–	–	–	–	–	–	–	–	–	–	–	N#Cc1cccc(C#Cc2csc(CF)n2)c1
